Assay results taken from ChEMBL document CHEMBL3102728, “Leonurusoleanolides E-J, minor spirocyclic triterpenoids from Leonurus japonicus fruits” (J Nat Prod, 2014).

Columns and labels:
Type in all cases: functional, cell-based
MCF7 = experiment: Cytotoxicity against human MCF7 cells after 72 hrs by CellTitre-Glo luminescent cell viability assay; conditions: MCF7, 72 h
Huh-7 = experiment: Cytotoxicity against human HuH7 cells after 72 hrs by CellTitre-Glo luminescent cell viability assay; conditions: Huh-7, 72 h
Jurkat = experiment: Cytotoxicity against human Jurkat cells after 72 hrs by CellTitre-Glo luminescent cell viability assay
In short: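 Jurkat grown in RPMI-1640 with 10% FBS and penicillin/streptomycin at 37 °C, 5% CO2. Cells seeded at 1000 per well, then given serially diluted compounds, with staurosporine as the positive control. Incubated 72 h in the dark, away from bright light. Viability read by CellTiter-Glo luminescence. IC50 obtained by regression of % viable cells against log concentration, 10 concentrations, triplicate experiments.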

[1] = Cytotoxicity against human KE-97 cells after 72 hrs by CellTitre-Glo luminescent cell viability assay; conditions: KE-97, 72 h
[2] = Cytotoxicity against human BGC823 cells after 72 hrs by CellTitre-Glo luminescent cell viability assay; conditions: BGC-823, 72 h

Row | Compound | IC50 (MCF7) [µM] | IC50 (Huh-7) [µM] | IC50 (Jurkat) [µM] | IC50 [1] [µM] | IC50 [2] [µM]
1 | CC1(C)CC[C@]2(CC[C@]3(C)C(=CC[C@@H]4[C@@]5(C)C[C@@H](O)[C@H](O)[C@@](C)(CO)[C@@H]5CC[C@]43C)[C@H]2O)C1 | 8.5 | > 10 | > 10 | > 10 | > 10
2 | CC1(C)CC[C@@]2(CC[C@]3(C)C(=CC[C@@H]4[C@@]5(C)C[C@@H](O)[C@H](O)[C@@](C)(COC(=O)/C=C/c6ccc(O)c(O)c6)[C@@H]5CC[C@]43C)[C@H]2O)C1 (relative stereo) | 4.3 | 9.7 | 9.7 | > 10 | > 10
3 | CC1(C)CC[C@@]2(CC[C@]3(C)C(=CC[C@@H]4[C@@]5(C)C[C@@H](O)[C@H](O)[C@@](C)(COC(=O)/C=C\c6ccc(O)cc6)[C@@H]5CC[C@]43C)[C@H]2O)C1 (relative stereo) | > 10 | > 10 | > 10 | > 10 | > 10
4 | COc1cc(/C=C\C(=O)O[C@H]2[C@H](O)C[C@@]3(C)[C@@H](CC[C@]4(C)[C@@H]3CC=C3[C@@H](O)[C@@]5(CCC(C)(C)C5)CC[C@]34C)[C@]2(C)CO)ccc1O | > 10 | > 10 | > 10 | > 10 | > 10
5 | CC1(C)CC[C@@]2(CC[C@]3(C)C(=CC[C@@H]4[C@@]5(C)C[C@@H](O)[C@H](O)[C@@](C)(COC(=O)/C=C/c6ccc(O)cc6)[C@@H]5CC[C@]43C)[C@H]2O)C1 | > 10 | > 10 | > 10 | > 10 | > 10
6 | CC1(C)CC[C@]2(CC[C@]3(C)C(=CC[C@@H]4[C@@]5(C)C[C@@H](O)[C@H](OC(=O)/C=C\c6ccc(O)cc6)[C@@](C)(CO)[C@@H]5CC[C@]43C)[C@H]2O)C1 | > 10 | > 10 | > 10 | > 10 | > 10
7 | CN[C@@H]1C[C@H]2O[C@@](C)([C@@H]1OC)n1c3ccccc3c3c4c(c5c6ccccc6n2c5c31)C(=O)NC4 [STAUROSPORINE] | – | – | 0.14 | – | –
8 | COc1cc(/C=C/C(=O)OC[C@@]2(C)[C@@H]3CC[C@]4(C)[C@H](CC=C5[C@@H](O)[C@]6(CCC(C)(C)C6)CC[C@]54C)[C@@]3(C)C[C@@H](O)[C@@H]2O)ccc1O | > 10 | > 10 | > 10 | > 10 | > 10
9 | CC1(C)CC[C@]2(CC[C@]3(C)C(=CC[C@@H]4[C@@]5(C)C[C@@H](O)[C@H](OC(=O)/C=C/c6ccc(O)cc6)[C@@](C)(CO)[C@@H]5CC[C@]43C)[C@H]2O)C1 | > 10 | > 10 | > 10 | > 10 | > 10
10 | COc1cc(/C=C\C(=O)OC[C@@]2(C)[C@@H]3CC[C@]4(C)[C@H](CC=C5[C@@H](O)[C@]6(CCC(C)(C)C6)CC[C@]54C)[C@@]3(C)C[C@@H](O)[C@@H]2O)ccc1O (relative stereo) | > 10 | > 10 | > 10 | > 10 | > 10
11 | COc1cc(/C=C/C(=O)O[C@H]2[C@H](O)C[C@@]3(C)[C@@H](CC[C@]4(C)[C@@H]3CC=C3[C@@H](O)[C@@]5(CCC(C)(C)C5)CC[C@]34C)[C@]2(C)CO)ccc1O | > 10 | > 10 | > 10 | > 10 | > 10
12 | CC1(C)CC[C@@]2(CC[C@]3(C)C(=CC[C@@H]4[C@@]5(C)C[C@@H](O)[C@H](OC(=O)/C=C/c6ccc(O)c(O)c6)[C@@](C)(CO)[C@@H]5CC[C@]43C)[C@H]2O)C1 (relative stereo) | 4.6 | 1.9 | 3.9 | 3 | 7.5
